From ChEMBL document CHEMBL2390820, “3-Biphenylimidazo[1,2-a]pyridines or [1,2-b]pyridazines and analogues, novel Flaviviridae inhibitors” (Eur J Med Chem, 2013) come the findings set out here.

Data set [1] can be described thus: Selectivity index, ratio of CC50 for Huh5-2 cells to EC50 for HCV genotype 1b infected in Huh5-2 cells. The arrangement: species or system Huh-5-2. The method in brief: (§1)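 Selectivity index is the ratio of CC50 from the 3-day MTS/PMS proliferation assay to EC50 in the same cell line. For Huh 5-2 the EC50 is from the luciferase replicon assay; for MDBK it is from the MTS CPE assay.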

The subject of the next data set is Hepatitis C virus. The experiment in a line: Antiviral activity against HCV genotype 1b infected in Huh5-2 cells assessed as inhibition of viral replication after 4 days by luciferase reporter gene assay. It is filed as functional, organism-based, Hepacivirus hominis, Huh-5-2. Conditions: for EC50: Hepatitis C virus, genotype 1b, Huh-5-2, 96 h. The method in brief: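 Huh 5-2 cells carrying the HCV subgenomic luciferase replicon were seeded at 5 × 10³/well with compound and incubated 4 days at 37 °C. Medium was removed and luciferase activity quantified. EC50 is the minimum concentration reducing replicon-driven luciferase signal by 50%.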
Background: Reporter assays use an easily measured gene product as a stand-in for the process of interest.

Data set [2] can be described thus: Cytotoxicity against human Huh5-2 cells assessed as growth inhibition after 3 days by MTS assay. It is filed as cell-based, Huh-5-2. The method in brief:
(§2)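 MDBK or Huh 5-2 cells were seeded at 5 × 10³/well in MEM-FCS, with serial compound dilutions added 24 h later. Cells proliferated 3 days at 37 °C, then metabolic activity was read by MTS/PMS. CC50 is the concentration inhibiting proliferation of exponentially growing cells by 50%, by linear interpolation.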
Background: Formazan colour is commonly taken as a measure of viable cells.

A short description of data set [3]: Selectivity index, ratio of CC50 for MDBK cells to EC50 for BVDV NADL infected in MDBK cells. The method in brief: as §1
The nature of data set [4]: Cytotoxicity against MDBK cells assessed as growth inhibition after 3 days by MTS assay. In kind it is cell-based, Bos taurus. Conditions: cattle. The method in brief: as §2
Data set [5] can be described thus: Antiviral activity against BVDV NADL infected in MDBK cells assessed as inhibition of virus-induced cytopathic effect formation after 5 days by MTS assay. It is filed as functional, cell-based, Bovine viral diarrhea virus 1-NADL. Conditions: Bovine viral diarrhea virus isolates and strains, 120 h. The method in brief: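 MDBK cells were seeded at 5 × 10³/well in MEM-FCS and held 24 h at 37 °C, 5% CO₂. Medium was replaced with 5-fold serial compound dilutions, then BVDV inoculum was added at MOI 2. CPE was read by MTS as OD at 490 nm. EC50 is the concentration giving 50% protection against virus-induced CPE, by linear interpolation.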
For orientation: Cytopathic effects are the visible damage that an infection or toxin causes in cultured cells.

≈ marks a conversion by molar mass, not a printed value.

What is called EC50 is the midpoint of the concentration-response curve. In general, CC50 refers to the concentration that lowers cell viability or growth by half. `c1ccc(-c2cccc(-c3cnc4ccc(-c5ccsc5)cn34)c2)cc1`: the “Ratio CC50/EC50” value in data set [1] was above 1.6; in data set [3] it was above 1. Also, the EC50 was 89.5 µg/mL (≈ 254 µM) in the data set on Hepatitis C virus and above 100 µg/mL in data set [5]. Also, the CC50 at 72 h in data set [2] is above 142 µg/mL; in data set [4] it was above 100 µg/mL.

As to `COc1cccc(-c2cccc(-c3c(-c4ccc(F)cc4)nc4ccccn34)c2)c1`, the figures for the “Ratio CC50/EC50” value in data set [1] and in data set [3] were 11.8 and 3.7, respectively. Moreover, the EC50 is 4.3 µg/mL (≈ 10.9 µM) with Hepatitis C virus and 3.1 µg/mL (≈ 7.86 µM) in data set [5]. Also, the CC50 at 72 h in data set [2] came out at 50.2 µg/mL (≈ 127 µM); in data set [4] it was 11.5 µg/mL (≈ 29.2 µM).

As for `Fc1ccc(-c2cccc(-c3c(-c4ccc(F)cc4)nc4ccccn34)c2)cc1`, the figures for the “Ratio CC50/EC50” value in data set [1] and in data set [3] were 5.3 and 1.4, respectively. Besides, the EC50 amounted to 10.3 µg/mL (≈ 26.9 µM) in the data set on Hepatitis C virus and 3.9 µg/mL (≈ 10.2 µM) in data set [5]. The values for the CC50 at 72 h in data set [2] and in data set [4] were 54.5 µg/mL (≈ 143 µM) and 5.4 µg/mL (≈ 14.1 µM), respectively.

As for `CC(C)(C)c1nc2ccc(-c3ccsc3)nn2c1-c1cccc(-c2cccc(O)c2)c1`, the results for the “Ratio CC50/EC50” value in data set [1] and in data set [3] were 5.2 and above 26.7, respectively. Besides, the EC50 in the data set on Hepatitis C virus is 3.9 µg/mL (≈ 9.16 µM); in data set [5], 3.7 µg/mL (≈ 8.69 µM). The CC50 at 72 h was 20 µg/mL (≈ 47 µM) in data set [2] and above 100 µg/mL in data set [4].

For `CC(C)(C)c1nc2ccc(-c3ccsc3)nn2c1-c1cccc(-c2ccc(O)cc2)c1`, the “Ratio CC50/EC50” value in data set [1] is 3; in data set [3] it was above 7.1. In addition, the results for the EC50 (in the data set on Hepatitis C virus; in data set [5]) were 5 µg/mL (≈ 11.7 µM) and 14.2 µg/mL (≈ 33.4 µM), respectively. The CC50 at 72 h was 15 µg/mL (≈ 35.2 µM) in data set [2] and above 100 µg/mL in data set [4].

For `COc1ccc(-c2cccc(-c3c(-c4ccc(F)cc4)nc4ccccn34)c2)cc1`, the “Ratio CC50/EC50” value was 21.3 in data set [1] and above 36 in data set [3]. Moreover, the EC50 amounted to 1.63 µg/mL (≈ 4.13 µM) in the data set on Hepatitis C virus and 2.8 µg/mL (≈ 7.1 µM) in data set [5]. Also, the values for the CC50 at 72 h in data set [2] and in data set [4] were 34.8 µg/mL (≈ 88.2 µM) and above 100 µg/mL, respectively.

Consider `COc1cccc(-c2nc3ccc(-c4ccsc4)cn3c2-c2cccc(-c3ccccc3)c2)c1`, for which the “Ratio CC50/EC50” value in data set [1] was 1.6; in data set [3], above 6.7. Further, the figures for the EC50 (in the data set with Hepatitis C virus; in data set [5]) were 52.4 µg/mL (≈ 114 µM) and 15 µg/mL (≈ 32.7 µM), respectively. Also, the CC50 at 72 h in data set [2] is 85.2 µg/mL (≈ 186 µM); in data set [4], above 100 µg/mL.

In the case of `COc1ccccc1-c1nc2ccc(-c3ccsc3)nn2c1-c1cccc(-c2ccccc2O)c1`, the “Ratio CC50/EC50” value in data set [1] was above 43; in data set [3], 12. Moreover, in the data set with Hepatitis C virus, the “inhibition (INH)” value is 60%. Also, the EC50 with Hepatitis C virus amounted to 4.8 µg/mL (≈ 10.1 µM); in data set [5], 1.36 µg/mL (≈ 2.86 µM). Also, the CC50 at 72 h in data set [2] is above 205 µg/mL; in data set [4], 16.2 µg/mL (≈ 34.1 µM).

`Fc1ccc(-c2nc3ccc(-c4ccccc4)cn3c2-c2cccc(-c3ccccc3)c2)cc1`: the results for the “Ratio CC50/EC50” value in data set [1] and in data set [3] were 1.09 and above 4, respectively. Also, the EC50 with Hepatitis C virus is 52.2 µg/mL (≈ 118 µM); in data set [5], 12 µg/mL (≈ 27.2 µM). For the same compound, the CC50 at 72 h in data set [2] is 56.8 µg/mL (≈ 129 µM); in data set [4], above 50 µg/mL.

On to `COc1ccccc1-c1cccc(-c2c(-c3ccc(F)cc3)nc3ccccn23)c1`, for which the “Ratio CC50/EC50” value in data set [1] is 2.8; in data set [3] it was 3.2. In addition, the EC50 with Hepatitis C virus stood at 10.7 µg/mL (≈ 27.1 µM); in data set [5] it was 2.7 µg/mL (≈ 6.84 µM). For the same compound, the CC50 at 72 h in data set [2] was found to be 29.7 µg/mL (≈ 75.3 µM); in data set [4], 8.5 µg/mL (≈ 21.5 µM).

For the compound `COc1ccccc1-c1nc2ccc(-c3ccsc3)nn2c1-c1cccc(-c2ccccc2)c1`, the “Ratio CC50/EC50” value in data set [1] came out at 6.6; in data set [3], 3.1. Besides, the EC50 in the data set on Hepatitis C virus was 14.7 µg/mL (≈ 32 µM); in data set [5] it was 3.4 µg/mL (≈ 7.4 µM). Further, the CC50 at 72 h in data set [2] was found to be 97.4 µg/mL (≈ 212 µM); in data set [4] it was 10.4 µg/mL (≈ 22.6 µM).

For `Fc1ccc(-c2nc3ccc(N4CCOCC4)cn3c2-c2cccc(-c3ccccc3)c2)cc1`, the figures for the “Ratio CC50/EC50” value in data set [1] and in data set [3] were 1.7 and above 1, respectively. Moreover, the figures for the EC50 (in the data set on Hepatitis C virus; in data set [5]) were 6.7 µg/mL (≈ 14.9 µM) and above 50 µg/mL, respectively. Further, the CC50 at 72 h in data set [2] was 11.1 µg/mL (≈ 24.7 µM); in data set [4], above 50 µg/mL.

In the case of `c1ccc(-c2cccc(-c3c(-c4ccsc4)nc4ccc(-c5ccsc5)cn34)c2)cc1`, the “Ratio CC50/EC50” value is listed as above 1.8 in data set [1] and above 15.2 in data set [3]. Further, the figures for the EC50 (in the data set with Hepatitis C virus; in data set [5]) were 64.5 µg/mL (≈ 148 µM) and 6.6 µg/mL (≈ 15.2 µM), respectively. The CC50 at 72 h in data set [2] was above 115 µg/mL; in data set [4], above 100 µg/mL.

With `Fc1ccc(-c2nc3ccccn3c2-c2cccc(-c3ccoc3)c2)cc1`, the “Ratio CC50/EC50” value in data set [1] was 3.4; in data set [3] it was 3.2. Further, the EC50 worked out at 19.2 µg/mL (≈ 54.2 µM) in the data set on Hepatitis C virus and 1.7 µg/mL (≈ 4.8 µM) in data set [5]. In addition, the results for the CC50 at 72 h in data set [2] and in data set [4] were 66.2 µg/mL (≈ 187 µM) and 5.6 µg/mL (≈ 15.8 µM), respectively.

On to `COc1ccccc1-c1nc2ccccn2c1-c1cccc(-c2ccc(O)cc2)c1`, for which the “Ratio CC50/EC50” value is given as 2.3 in data set [1] and above 5.6 in data set [3]. Further, the EC50 with Hepatitis C virus turned out to be 18.8 µg/mL (≈ 47.9 µM); in data set [5], 17.7 µg/mL (≈ 45.1 µM). In addition, the CC50 at 72 h is 43.8 µg/mL (≈ 112 µM) in data set [2] and above 100 µg/mL in data set [4].

With `Fc1ccc(-c2nc3ccc(N4CCOCC4)nn3c2-c2ccccc2-c2ccccc2)cc1`, the “Ratio CC50/EC50” value in data set [1] turned out to be 1; in data set [3], 3. The EC50 came to 11.1 µg/mL (≈ 24.6 µM) in the data set on Hepatitis C virus and 11 µg/mL (≈ 24.4 µM) in data set [5]. Also, the CC50 at 72 h turned out to be 11.1 µg/mL (≈ 24.6 µM) in data set [2] and 31 µg/mL (≈ 68.8 µM) in data set [4].
